# In ChEMBL document CHEMBL4699398, “The synthesis and biological evaluation of sanguinarine derivatives as anti-non-small cell lung cancer agents” (RSC Med Chem, 2020):
# The source made the active and inactive calls. The rule behind the calls is not given here.
# What was measured:
# A549 [1] = assay: Induction of cell cycle arrest in human A549 cells assessed as accumulation in G0/G1 phase at 0.3 uM incubated for 24 hrs by […] propidium iodide staining based flow cytometry (reference value: 63.11 %); assay type: functional
# A549 [2] = assay: Induction of cell cycle arrest in human A549 cells assessed as accumulation in G0/G1 phase at 3 uM incubated for 24 hrs by […] propidium iodide staining based flow cytometry (reference value: 63.11 %); assay type: functional
# NCI-H1975 [3] = assay: Induction of cell cycle arrest in human H1975 cells assessed as accumulation in G0/G1 phase at 3 uM incubated for 24 hrs by […] propidium iodide staining based flow cytometry (reference value: 62.86 %); assay type: functional
# A549 [4] = assay: Induction of cell cycle arrest in human A549 cells assessed as accumulation in S phase at 0.3 uM incubated for 24 hrs by […] propidium iodide staining based flow cytometry (reference value: 14.16 %); assay type: functional
# NCI-H1975 [5] = assay: Induction of cell cycle arrest in human H1975 cells assessed as accumulation in S phase at 0.3 uM incubated for 24 hrs by […] propidium iodide staining based flow cytometry (reference value: 14.13 %); assay type: functional
# NCI-H1975 [6] = assay: Induction of cell cycle arrest in human H1975 cells assessed as accumulation in S phase at 1 uM incubated for 24 hrs by […] propidium iodide staining based flow cytometry (reference value: 14.13 %); assay type: functional
# A549 [7] = assay: Induction of cell cycle arrest in human A549 cells assessed as accumulation in G2/M phase at 0.3 uM incubated for 24 hrs by […] propidium iodide staining based flow cytometry (reference value: 22.46 %); assay type: functional
# A549 [8] = assay: Induction of cell cycle arrest in human A549 cells assessed as accumulation in G2/M phase at 1 uM incubated for 24 hrs by […] propidium iodide staining based flow cytometry (reference value: 22.46 %); assay type: functional
# NCI-H1975 [9] = assay: Induction of cell cycle arrest in human H1975 cells assessed as accumulation in G2/M phase at 1 uM incubated for 24 hrs by […] propidium iodide staining based flow cytometry (reference value: 21.00 %); assay type: functional
# NCI-H1975 [10] = assay: Induction of cell cycle arrest in human H1975 cells assessed as accumulation in G2/M phase at 3 uM incubated for 24 hrs by […] propidium iodide staining based flow cytometry (reference value: 21.00 %); assay type: functional
# A549 [11] = assay: Induction of apoptosis in human A549 cells assessed as early apoptotic cells at 1 uM after 48 hrs by Annexin V-FITC/7-AAD staining based flow cytometric method (reference value: 3.26 %); assay type: functional
# A549 [12] = assay: Induction of apoptosis in human A549 cells assessed as necrotic cells at 1 uM after 48 hrs by Annexin V-FITC/7-AAD staining based flow cytometric method (reference value: 0.70 %); assay type: functional
# A549 [13] = assay: Induction of apoptosis in human A549 cells assessed as viable cells at 3 uM after 48 hrs by Annexin V-FITC/7-AAD staining based flow cytometric method (reference value: 93.10 %); assay type: functional; settings: read-out: Activity
# A549 [14] = assay: Induction of apoptosis in human A549 cells assessed as late apoptotic cells at 3 uM after 48 hrs by Annexin V-FITC/7-AAD staining based flow cytometric method (reference value: 2.94 %); assay type: functional
# NCI-H1975 [15] = assay: Induction of apoptosis in human H1975 cells assessed as early apoptotic cells at 0.3 uM after 48 hrs by Annexin V-FITC/7-AAD staining based flow cytometric method (reference value: 6.50 %); assay type: functional
# NCI-H1975 [16] = assay: Induction of apoptosis in human H1975 cells assessed as late apoptotic cells at 0.3 uM after 48 hrs by Annexin V-FITC/7-AAD staining based flow cytometric method (reference value: 4.63 %); assay type: functional
# NCI-H1975 [17] = assay: Induction of apoptosis in human H1975 cells assessed as necrotic cells at 0.3 uM after 48 hrs by Annexin V-FITC/7-AAD staining based flow cytometric method (reference value: 0.85 %); assay type: functional
# NCI-H1975 [18] = assay: Induction of apoptosis in human H1975 cells assessed as early apoptotic cells at 1 uM after 48 hrs by Annexin-V-FITC/7-AAD staining based flow cytometric method (reference value: 6.50 %); assay type: functional
# NCI-H1975 [19] = assay: Induction of apoptosis in human H1975 cells assessed as viable cells at 3 uM after 48 hrs by Annexin V-FITC/7-AAD staining based flow cytometric method (reference value: 88.02 %); assay type: functional; settings: read-out: Activity
# NCI-H1975 [20] = assay: Induction of apoptosis in human H1975 cells assessed as necrotic cells at 3 uM after 48 hrs by Annexin V-FITC/7-AAD staining based flow cytometric method (reference value: 0.85 %); assay type: functional
# A549 [21] = assay: Induction of apoptosis in human A549 cells assessed as increase in cleaved PARP level at 0.1 to 3 uM after 24 hrs by Western blot analysis; assay type: functional, cell-based; settings: dose microM 0.1-3, time 24.0 hrs
# Outline: (§1)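 After treatment, cells harvested and lysed in RIPA buffer; equal protein loaded on 12% SDS-PAGE and transferred to PVDF; blocked in 5% milk 2 h at room temperature; primary antibodies (AKT, p-AKT, cleaved caspase-3, cleaved caspase-9, PARP; GAPDH loading control) overnight at 4 °C; HRP secondaries 2 h at room temperature; chemiluminescent detection.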
# A549 [22] = assay: Induction of apoptosis in human A549 cells assessed as increase in cleaved caspase-9 level at 0.1 to 3 uM incubated for 24 hrs by Western blot analysis; assay type: functional, cell-based; settings: dose microM 0.1-3, time 24.0 hrs; outline: as §1
# NCI-H1975 [23] = assay: Induction of apoptosis in human H1975 cells assessed as increase in cleaved caspase-9 level at 0.1 to 3 uM incubated for 24 hrs by Western blot analysis; assay type: functional, cell-based; settings: dose microM 0.1-3, time 24.0 hrs; outline: as §1
# NCI-H1975 [24] = assay: Induction of apoptosis in human H1975 cells assessed as increase in Akt level at 0.1 to 3 uM incubated for 24 hrs by Western blot analysis; assay type: functional, cell-based; settings: dose microM 0.1-3, time 24.0 hrs; outline: as §1
# A549 [25] = assay: Induction of apoptosis in human A549 cells assessed as increase in phosphorylated Akt level at 0.1 to 3 uM incubated for 24 hrs by Western blot analysis; assay type: functional, cell-based; settings: dose microM 0.1-3, time 24.0 hrs; outline: as §1
# A549 [26] = assay: Induction of apoptosis in human A549 cells assessed as increase in ROS production incubated for 20 mins by DCFH-DA staining based flow cytometry analysis; assay type: functional, cell-based; settings: dose microM 0.3-3, time 20.0 min
# Outline: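 At 20 min after compound treatment, cells washed in PBS and loaded with 10 μM DCFH-DA in phenol red-free DMEM for 30 min at 37 °C in the dark; washed three times with PBS; DCF fluorescence of ROS-positive cells measured by flow cytometry with excitation at 488 nm.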
# A549 [27] = assay: Antiproliferative activity against human A549 cells assessed as inhibition of cell growth incubated for 72 hrs by CCK-8 assay; settings: A549, 72 h
smiles,measurement,setting,value
CN1c2c(ccc3cc4c(cc23)OCO4)-c2ccc3c(c2C1N1CCOCC1)OCO3 (configuration not stated),Activity,A549 [1],64.85%
same,Activity,A549 [2],71.21%
same,Activity,NCI-H1975 [3],77.7%
same,Activity,A549 [4],14.84%
same,Activity,NCI-H1975 [5],14.07%
same,Activity,NCI-H1975 [6],12.43%
same,Activity,A549 [7],20.27%
same,Activity,A549 [8],14.29%
same,Activity,NCI-H1975 [9],19.67%
same,Activity,NCI-H1975 [10],13.21%
same,Activity,A549 [11],8.03%
same,Activity,A549 [12],4.23%
same,viability at 3 µM,A549 [13],0.71%
same,Activity,A549 [14],93.73%
same,Activity,NCI-H1975 [15],10.94%
same,Activity,NCI-H1975 [16],5.55%
same,Activity,NCI-H1975 [17],0.98%
same,Activity,NCI-H1975 [18],10.59%
same,viability at 3 µM,NCI-H1975 [19],1.8%
same,Activity,NCI-H1975 [20],4.59%
same,Activity,A549 [21],Active
same,Activity,A549 [22],Active
same,Activity,NCI-H1975 [23],Active
same,Activity,NCI-H1975 [24],Active
same,Activity,A549 [25],Active
same,Activity,A549 [26],Dose-dependent effect
same,IC50,A549 [27],1790 nM
